In brackets after ≈: the same amount, converted by molar mass. Activity calls are given as the source filed them. No cut-off for these calls is given here.
Tests used:
Epidermophyton floccosum = experiment: Antifungal activity against Epidermophyton floccosum after 24 hrs; format: functional
Penicillium chrysogenum = experiment: Antifungal activity against Penicillium notatum ATCC 11654 at 1000 ug/ml after 24 hrs; format: functional, organism-based
[1] = test system: Neoscytalidium dimidiatum; experiment: Antifungal activity against Scytalidium dimidiatum at 1000 ug/ml after 24 hrs; format: functional, organism-based
Saccharomyces cerevisiae = experiment: Antifungal activity against Saccharomyces cerevisiae NCIMB 080178 at 1000 ug/ml after 24 hrs; format: functional, organism-based
Procedure, shortened: (§1)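 Agar dilution in 96-well plates. Samples in DMSO, made up with sterile water, 1:2 serially diluted over six steps, then mixed with an equal volume of molten double-strength Sabouraud dextrose agar (200 µL per well). Yeasts were grown on SDA at 30 °C for 24 h and harvested in PBS. 100 µL inoculum (10⁵ CFU) was added per well and incubated at 30 °C for 24 h. Miconazole was the positive control.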

Trichophyton rubrum = experiment: Antifungal activity against Trichophyton rubrum after 24 hrs
Aspergillus niger = experiment: Antifungal activity against Aspergillus niger ATCC 16404 at 1000 ug/ml after 24 hrs; format: functional, organism-based
[2] = test system: Trichophyton interdigitale; experiment: Antifungal activity against Trichophyton interdigitale EL 5171 after 24 hrs; format: functional
[3] = test system: Scopulariopsis brevicaulis; experiment: Antifungal activity against Scopulariopsis brevicaulis at 1000 ug/ml after 24 hrs
Candida albicans = experiment: Antifungal activity against Candida albicans ATCC 10234 at 1000 ug/ml after 24 hrs; format: functional, organism-based; procedure, shortened: as §1

| SMILES | MIC (Epidermophyton floccosum) | Activity (Penicillium chrysogenum) | Activity [1] | Activity (Saccharomyces cerevisiae) | MIC (Trichophyton rubrum) | Activity (Aspergillus niger) | MIC [2] | Activity [3] | Activity (Candida albicans) |
| --- | --- | --- | --- | --- | --- | --- | --- | --- | --- |
| C=C1CC/C=C(\C)C(=O)[C@H](OC(C)=O)[C@@H]2[C@@H]1CC2(C)C [BUDDLEDIN A] | 43 µM (≈ 11.9 µg/mL) | inactive | inactive | inactive | 43 µM (≈ 11.9 µg/mL) | inactive | 43 µM (≈ 11.9 µg/mL) | inactive | inactive |
| C=C1CC/C=C(\C)C(=O)[C@H](O)[C@@H]2[C@@H]1CC2(C)C [BUDDLEDIN B] | 51 µM (≈ 12 µg/mL) | inactive | inactive | inactive | 51 µM (≈ 12 µg/mL) | inactive | 51 µM (≈ 12 µg/mL) | inactive | inactive |
| CC(C)C1=CC=C2C(=C(O)C[C@H]3C(C)(C)CCC[C@]23C)C1=O [BUDDLEJONE] | 2500 µM (≈ 751 µg/mL) | inactive | inactive | inactive | 2500 µM (≈ 751 µg/mL) | inactive | 2500 µM (≈ 751 µg/mL) | inactive | inactive |
| CC(C)C1=CC=C2C(=CC[C@H]3C(C)(C)CCC[C@]23C)C1=O [DEOXYBUDDLEJONE] | 2640 µM (≈ 751 µg/mL) | inactive | inactive | inactive | 2640 µM (≈ 751 µg/mL) | inactive | 2640 µM (≈ 751 µg/mL) | inactive | inactive |
| CC(C)[C@]1(O)C(=O)C=C2[C@@]3(CC[C@H]4C(C)(C)CCC[C@]24C)[C@@H]2C(=O)[C@@](O)(C(C)C)[C@@H](C4=C2[C@@]2(C)CCCC(C)(C)[C@@H]2CC4)[C@H]31 [MAYTENONE] | 625 µM (≈ 378 µg/mL) | inactive | inactive | inactive | 625 µM (≈ 378 µg/mL) | inactive | 625 µM (≈ 378 µg/mL) | inactive | inactive |
| Clc1ccc(COC(Cn2ccnc2)c2ccc(Cl)cc2Cl)c(Cl)c1 (centres undefined) [MICONAZOLE] | 5 µM (≈ 2.08 µg/mL) | inactive | inactive | inactive | 5 µM (≈ 2.08 µg/mL) | inactive | 5 µM (≈ 2.08 µg/mL) | inactive | inactive |
